Measurements collected from several papers.
Protocols differ between the studies behind these lines.
Target: Muscarinic acetylcholine receptor M3 (CHRM3, Homo sapiens, UniProt P20309)
Concentration: 10 µM

| effect on | method | inhibition | SMILES |
| --- | --- | --- | --- |
| ligand displacement |  | -39.7% | CCCNc1nc2ccccc2n1Cc1ccc(Cl)cc1 |
| ligand displacement | radioligand | 13% | O=C(Nc1ccc(S(=O)(=O)N2CCC(Cl)CC2)cc1)c1ccc([N+](=O)[O-])o1 |
| ligand displacement | radioligand | 43% | CCN(CC)c1ccc(C2Nc3ccc(C(=O)c4ccccc4)cc3NC3=C2C(=O)CC(C)(C)C3)cc1 (stereo not drawn) |
| ligand displacement | radioligand | < 10% | O=C1N=C(N2CCCCN2)S/C1=C\c1ccc(F)cc1O |
| ligand displacement |  | -31.1% | N#Cc1cc(Cn2c(N3CCCC3)nc3ccccc32)ccc1F |
| cell-free assay |  | -16.6% | Oc1cccc(Nc2nc(-c3ccc(F)cc3F)cs2)c1 |
| ligand displacement | radioligand | 5% | Ic1cccc2cnccc12 |
| ligand displacement | radioligand | 14% | CCN(Cc1ccccc1C(F)(F)F)C(=O)C1CCN(S(=O)(=O)c2ccc3[nH]ncc3c2)CC1 |
| cell-free assay |  | 17% | O=C(c1ccc(F)cc1)N(Cc1ccccc1)C1CCCCC1 |
